Measurements reported in ChEMBL document CHEMBL1123881, “Synthesis and antiarrhythmic activity of new 3-[2-(omega-aminoalkoxy)phenoxy]-4-phenyl-3-buten-2-ones and related compounds” (J Med Chem, 1987).
In brackets after ≈: the same amount, converted by molar mass.

Experiments:
Oryctolagus cuniculus = species: Oryctolagus cuniculus; test: Tested in vitro for antiarrhythmic activity in isolated rabbit atria; assay type: functional; details: Heart
How it was run: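 Atria from New Zealand rabbits in oxygenated Ringer-Locke at 29 °C, paced with 10-ms, 10-V rectangular pulses at rising frequency to find the maximum driven frequency. This was remeasured before and 10, 15 and 20 min after drug addition. Dose-response curves on the same tissue, repeated 3-5 times. EC values by probit.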

Rattus norvegicus [1] = test: Antiarrhythmic activity ( protection against CaCl2 induced ventricular fibrillation ) in anesthetized rat administered intravenously; assay type: functional; details: Heart, iv
How it was run: (§1)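 Sprague-Dawley albino rats, 180-200 g, conscious or urethane-anesthetized (2.8 g/kg sc). Compound given via caudal or portal vein 2 min, or orally 60 min, before rapid iv 8% CaCl2 at 1 mL/kg. Lead II ECG monitored for fibrillation within 10 min. Five to ten rats per dose.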

[2] = The compound was tested for acute toxicity when given intraperitoneally in mouse.; assay type: organism-based; details: in vivo, ip
How it was run: (§2)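 Albino CF1 mice of both sexes, 18-20 g, dosed intraperitoneally; survivors observed for 1 week; ten mice per dose. LD50 derived by probit method, confidence limits at p = 0.05.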

[3] = The compound was tested for acute toxicity when given intravenously in rat; assay type: organism-based; details: in vivo, iv
How it was run: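 Sprague-Dawley rats of both sexes, 120-140 g, dosed intravenously; survivors observed for 1 week. LD50 derived by probit method, confidence limits at p = 0.05.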

[4] = The compound was tested for acute toxicity when given intraperitoneally in mouse; assay type: organism-based; details: in vivo, ip; how it was run: as §2
Mus musculus [5] = species: Mus musculus; test: The compound was tested for effective concentration (intradermal injection) that caused local anesthesia in 50% of mice by tail-clip method; assay type: functional, organism-based
How it was run: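 Tail-clip test in albino CF1 mice of both sexes, 18-20 g. Intradermal tail injection of 0.1 mL/mouse about 1 cm from the root.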

Rattus norvegicus [6] = test: Antiarrhythmic activity ( protection against CaCl2 induced ventricular fibrillation ) in conscious rat administered orally (po); assay type: functional; details: Heart; how it was run: as §1
Mus musculus [7] = test: Antiarrhythmic activity ( protection against aconitine induced ventricular tachycardia) in anesthetized mouse administered through iv.; assay type: functional; details: Heart
How it was run: (§3)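 Albino CF1 mice of both sexes, 20-22 g, pentobarbital-anesthetized (60 mg/kg ip), lead II ECG. Dosing iv (caudal vein) 2 min or orally 60 min before aconitine infusion, 8 µg/mL at 0.32 mL/min for 3 min. ECG read every 10 s. Endpoint is time to initial arrhythmia and to ventricular tachycardia. Ten mice per dose; probit analysis.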

Rattus norvegicus [8] = test: Antiarrhythmic activity ( protection against CaCl2 induced ventricular fibrillation ) in conscious rat administered intravenously; assay type: functional; details: Heart, iv; how it was run: as §1
Mus musculus [9] = test: Antiarrhythmic activity ( protection against aconitine induced initial arrhythmia ) in anesthetized mouse administered through iv.; assay type: functional; details: Heart; how it was run: as §3
Rattus norvegicus [10] = test: Antiarrhythmic activity (protection against CaCl2 induced ventricular fibrillation) in anesthetized rat administered through portal vein (ipv); assay type: functional; details: Heart; how it was run: as §1
Rattus norvegicus [11] = test: The compound was tested for blood electrolyte K+ in rat serum when induced through femoral vein (iv) at dose of 5 mg/kg; assay type: functional
How it was run: (§4)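 Sprague-Dawley rats of both sexes, 140-150 g. Serum K+ measured by flame photometry 1 h after iv dosing. Five rats per dose.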

Rattus norvegicus [12] = test: The compound was tested for activity on heart rate in anesthetized rat when induced through portal vein (ipv) at dose of 1 mg/kg; assay type: functional
How it was run: (§5)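 Heart rate in anesthetized rats, given iv (femoral vein) or into the portal vein. Rate recorded a few seconds before drug administration.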

Canis familiaris [13] = test: Antiarrhythmic activity ( protection against epinephrine induced ventricular fibrillation ) in post infarcted conscious dog administered iv.; assay type: functional; details: Canis lupus familiaris, Heart
Rattus norvegicus [14] = test: The compound was tested for activity on heart rate in anesthetized rat when induced through femoral vein (iv) at dose of 1 mg/kg; assay type: functional; how it was run: as §5
Rattus norvegicus [15] = test: The compound was tested for antiarrhythmic activity ( protection against CaCl2 induced ventricular fibrillation ) in anesthetized rat.; assay type: functional; details: Heart; how it was run: as §1
Mus musculus [16] = test: Antiarrhythmic activity ( protection against aconitine induced ventricular tachycardia) in anesthetized mouse administered perorally; assay type: functional; details: Heart, po; how it was run: as §3
Mus musculus [17] = test: Antiarrhythmic activity ( protection against aconitine induced initial arrhythmia ) in anesthetized mouse administered perorally; assay type: functional; details: Heart, po; how it was run: as §3
Canis familiaris [18] = test: The compound was tested for antiarrhythmic activity in infarcted conscious dog through iv; assay type: functional; details: Canis lupus familiaris, Heart
How it was run: (§6)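 Beagle dogs of both sexes, 10-14 kg, coronary ligature under pentobarbital (30 mg/kg iv) with artificial ventilation. Next day, dogs without spontaneous arrhythmia get epinephrine 2-10 µg/kg iv (ear vein). Compound then given iv. ECG at 5-180 min, with epinephrine re-challenge at each time. Maximal ectopic beats/min counted before and after each dose, in 2-4 dogs.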

Rattus norvegicus [19] = test: The compound was tested for blood electrolyte K+ in rat serum when induced through femoral vein (iv),at 20 mg/kg; assay type: functional; how it was run: as §4
Rattus norvegicus [20] = test: The compound was tested for activity on heart rate in anesthetized rat when induced through portal vein (ipv),at 14 mg/kg; assay type: functional; how it was run: as §5
Mus musculus [21] = test: Antiarrhythmic activity ( protection against aconitine induced initial arrhythmia ) in anesthetized mouse administered through iv(ear or caudal vein); assay type: functional; details: Heart; how it was run: as §3
Rattus norvegicus [22] = test: Activity on heart rate in anesthetized rat when induced through femoral vein (iv), at 5 mg/kg; assay type: functional; how it was run: as §5
Canis familiaris [23] = test: Antiarrhythmic activity ( protection against epinephrine induced ventricular fibrillation ) in post infarcted conscious dog administered iv(ear or caudal vein); assay type: functional; details: Canis lupus familiaris, Heart
Mus musculus [24] = test: Antiarrhythmic activity ( protection against aconitine induced ventricular tachycardia) in anesthetized mouse administered through iv(ear or caudal vein); assay type: functional; details: Heart; how it was run: as §3
Canis familiaris [25] = test: The compound was tested for antiarrhythmic activity in infarcted conscious dog through iv(ear or caudal vein); assay type: functional; details: Canis lupus familiaris, Heart; how it was run: as §6

| SMILES | EC30 (Oryctolagus cuniculus) [µg/mL] | ED50 (Rattus norvegicus [1]) [mg/kg] | LD50 [2] [mg/kg] | LD50 [3] [mg/kg] | other results |
| --- | --- | --- | --- | --- | --- |
| CCN(CC)CCOc1ccc(O/C(=C/c2ccccc2)C(C)=O)cc1 | 3 (≈ 8.49 µM) | 2 | 163 | – | – |
| CC(=O)/C(=C\c1ccccc1)Oc1ccccc1OCC(O)CNC(C)(C)C (stereo unspecified) | 0.51 (≈ 1.33 µM) | – | 80 | 17 | – |
| CC(=O)/C(=C\c1ccccc1)Oc1ccccc1OCC(C)N(C)C (stereo unspecified) | 2 (≈ 5.89 µM) | 0.9 | 45 | – | – |
| CC(=O)/C(=C\c1ccccc1)Oc1ccccc1OCCN1CCCCC1 | 3 (≈ 8.21 µM) | – | – | 11.2 | LD50 [4]: 63 mg/kg |
| CC(=O)/C(=C\c1ccccc1)Oc1ccccc1OCCN(C(C)C)C(C)C | 1 (≈ 2.62 µM) | 0.5 | – | 10.1 | LD50 [4]: 125 mg/kg |
| CC(=O)/C(=C\c1ccccc1)Oc1ccc(OCC(O)CNC(C)(C)C)cc1 (stereo unspecified) | 2.8 (≈ 7.3 µM) | 3.5 | – | – | – |
| CC(=O)/C(=C\c1ccccc1)Oc1ccc(OCC(C)N(C)C)cc1 (stereo unspecified) | 3.5 (≈ 10.3 µM) | 3 | 100 | – | – |
| CC(=O)/C(=C\c1ccccc1)Oc1cc(Cl)ccc1OCCN1CCCCC1 | 3 (≈ 7.5 µM) | 0.9 | 185 | – | – |
| CCN(CC)CCCOc1ccccc1O/C(=C/c1ccccc1)C(C)=O | 0.41 (≈ 1.12 µM) | – | 95 | 11.1 | EC50 (Mus musculus [5]): 0.0099 µg/mL (≈ 0.0269 µM); ED50 (Rattus norvegicus [6]): 35 mg/kg; ED50 (Mus musculus [7]): 4.9 mg/kg; ED50 (Rattus norvegicus [8]): 0.3 mg/kg; ED50 (Mus musculus [9]): 4.3 mg/kg; ED50 (Rattus norvegicus [10]): 0.6 mg/kg; Activity (Rattus norvegicus [11]): -8%; Activity (Rattus norvegicus [12]): 4%; ED50 (Canis familiaris [13]): 1 mg/kg; Activity (Rattus norvegicus [14]): -6%; ED50 (Rattus norvegicus [15]): 0.18 mg/kg; ED50 (Mus musculus [16]): 83 mg/kg; ED50 (Mus musculus [17]): 82 mg/kg; ED50 (Canis familiaris [18]): 1 mg/kg |
| CC(=O)/C(=C\c1ccccc1)Oc1ccccc1OCCN1CCOCC1 | 6 (≈ 16.3 µM) | 5 | 180 | 30 | – |
| CCN(CC)CCOc1ccccc1O/C(=C/c1ccccc1)C(C)O (stereo unspecified) | 1.9 (≈ 5.34 µM) | 1.5 | 110 | – | – |
| CCN(CC)CCOc1ccc(Cl)cc1O/C(=C/c1ccccc1)C(C)=O | 2 (≈ 5.16 µM) | 0.6 | 170 | – | – |
| CCN(CC)CCOc1ccccc1O/C(=C/c1ccccc1)C(=O)c1ccccc1 | 2.8 (≈ 6.74 µM) | – | – | – | LD50 [4]: 125 mg/kg |
| C=C[C@H]1CN2CC[C@H]1C[C@@H]2[C@@H](O)c1ccnc2ccc(OC)cc12 [QUINIDINE] | 3.9 (≈ 12 µM) | – | – | – | ED50 (Rattus norvegicus [6]): 47.7 mg/kg; Activity (Rattus norvegicus [19]): 3%; ED50 (Rattus norvegicus [8]): 3.2 mg/kg; Activity (Rattus norvegicus [20]): -36%; ED50 (Mus musculus [21]): 15.2 mg/kg; ED50 (Rattus norvegicus [10]): 13.5 mg/kg; Activity (Rattus norvegicus [22]): -30%; ED50 (Canis familiaris [23]): 1 mg/kg; ED50 (Mus musculus [16]): 158 mg/kg; ED50 (Mus musculus [24]): 14 mg/kg; ED50 (Canis familiaris [25]): 5.5 mg/kg; ED50 (Mus musculus [17]): 122 mg/kg |
